ChEMBL document CHEMBL2046415, “Double protein knockdown of cIAP1 and CRABP-II using a hybrid molecule consisting of ATRA and IAPs antagonist” (2012)
Calls of active or inactive are those of the source. The calls are words filed in the database; no cut-off is given here. Square brackets hold non-standard residues; d marks the D form. Peptide text beside a SMILES is read from it. Dip = N[C@H](C(=O)O)C(c1ccccc1)c1ccccc1; Chg = N[C@H](C(=O)O)C1CCCCC1; NMeA = CN[C@@H](C)C(=O)O

Assays:
IMR-32 [1] = assay: Induction of apoptosis in human IMR32 cells assessed as activation of caspase 3/7 after 24 hrs relative to control; assay type: functional
Procedure, shortened: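 IMR-32 cells exposed to compounds for 24 h; caspase 3/7 activity expressed as fold increase over untreated control; values are means of triplicate determinations.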

HT-1080 [2] = assay: Activation of proteasome in human HT1080 cells expressing FLAG-tagged cIAP1 assessed as induction of cIAP1 and CRABP-2 protein degradation after 6 hrs by Western blot analysis
IMR-32 [3] = assay: Antiproliferative activity against human IMR32 cells assessed as reduction of cell number at 30 uM after 24 to 72 hrs; assay type: functional, cell-based
[4] = target: T1, Retinoic acid receptor alpha (Homo sapiens) (UniProt P10276); assay: Induction of RARalpha degradation
T1 sequence (whole entry): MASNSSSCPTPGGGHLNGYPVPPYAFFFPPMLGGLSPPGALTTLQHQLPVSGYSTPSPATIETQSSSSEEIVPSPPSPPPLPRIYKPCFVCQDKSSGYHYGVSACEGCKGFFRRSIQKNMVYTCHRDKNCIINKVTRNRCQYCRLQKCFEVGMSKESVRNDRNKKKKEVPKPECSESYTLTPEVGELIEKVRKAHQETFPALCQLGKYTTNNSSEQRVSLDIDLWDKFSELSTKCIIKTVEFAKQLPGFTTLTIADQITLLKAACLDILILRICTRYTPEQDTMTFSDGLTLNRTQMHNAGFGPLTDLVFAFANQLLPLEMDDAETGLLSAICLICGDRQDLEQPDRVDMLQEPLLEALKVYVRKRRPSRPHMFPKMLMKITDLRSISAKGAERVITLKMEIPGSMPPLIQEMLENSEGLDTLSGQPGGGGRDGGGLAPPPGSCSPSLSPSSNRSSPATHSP

HT-1080 [5] = assay: Activation of proteasome in human HT1080 cells expressing FLAG-tagged cIAP1 assessed as induction of cIAP1 protein degradation at 10 uM after 6 hrs by Western blot analysis
IMR-32 [6] = assay: Activation of proteasome in human IMR32 cells assessed as induction of cIAP1 and CRABP-2 protein degradation at 3 to 30 uM after 24 hrs by Western blot analysis
HT-1080 [7] = assay: Activation of proteasome in human HT1080 cells expressing FLAG-tagged cIAP1 assessed as induction of cIAP1 and CRABP-2 protein degradation at 10 uM after 6 hrs by Western blot analysis in presence of proteasome inhibitor MG132
Procedure, shortened: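 Compound exposure 6 h; proteasome inhibitor MG132 (10) added to the culture 30 min before compound; cIAP1 and CRABP-II levels then read by Western blot.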

HT-1080 [8] = assay: Induction of cIAP1 protein degradation in human HT1080 cells at 0.1 to 10 uM after 6 hrs by Western blot analysis; assay type: functional, cell-based
HT-1080 [9] = assay: Activation of proteasome in human HT1080 cells expressing FLAG-tagged cIAP1 assessed as induction of CRABP-2 protein degradation at 10 uM after 6 hrs by Western blot analysis
HT-1080 [10] = assay: Activation of proteasome in human HT1080 cells expressing FLAG-tagged cIAP1 assessed as induction of cIAP1 and CRABP-2 protein degradation at 0.1 to 10 uM after 6 hrs by Western blot analysis

SMILES	Activity (HT-1080 [5])	Activity (IMR-32 [6])	Activity (HT-1080 [9])	fold change (FC) (IMR-32 [1])	Activity (IMR-32 [3])	Activity (HT-1080 [8])	other results
CN[C@@H](C)C(=O)N[C@H](C(=O)N1CCC[C@H]1C(=O)N[C@H](C(=O)NCCOCCOCCNC(=O)CO/N=C1\CCC(C)(C)C(/C=C/C(C)=C/C=C/C(C)=C/C(=O)O)=C1C)C(c1ccccc1)c1ccccc1)C1CCCCC1	Active	Active		4.44	Active		Activity (HT-1080 [2]): Dose-dependent effect; Activity [4]: inactive; Activity (HT-1080 [7]): inactive
CC1=C(/C=C/C(C)=C/C=C/C(C)=C/C(=O)O)C(C)(C)CC/C1=N\OCC(=O)NCCOCCOCCNC(=O)[C@H](CC(C)C)NC(=O)[C@@H](O)[C@H](N)Cc1ccccc1		Active		1.84			
COC(=O)[C@H](CC(C)C)NC(=O)[C@@H](O)[C@H](N)Cc1ccccc1						Active	
CC1=C(/C=C/C(C)=C/C=C/C(C)=C/C(=O)O)C(C)(C)CCC1	inactive		inactive				

Now from value to compound, other results behind:

Activity (HT-1080 [5])	Activity (IMR-32 [6])	Activity (HT-1080 [9])	SMILES	fold change (FC) (IMR-32 [1])	Activity (IMR-32 [3])	Activity (HT-1080 [8])	other results
	Active		CC1=C(/C=C/C(C)=C/C=C/C(C)=C/C(=O)O)C(C)(C)CC/C1=N\OCC(=O)NCCOCCOCCOC(=O)[C@H](CC(C)C)NC(=O)[C@@H](O)[C@H](N)Cc1ccccc1	3.61	Active		Activity (HT-1080 [10]): Active
Active		inactive	CN[C@@H](C)C(=O)N[C@H](C(=O)N1CCC[C@H]1C(=O)N[C@H](C(=O)OC)C(c1ccccc1)c1ccccc1)C1CCCCC1 (H-[NMeA][Chg]P[Dip]-OMe)			Active	
